Beta cell apopt = blocks beta cell apoptosis; INS-1E cytokine-induced death, ATP luminescence, 48 h; percent of positive-control rescue, neutral wells zero; protection from apoptosis, % (test concentration not listed); 0.8% of 300,000 active;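 active = Every replicate reaches about 75%, or at least half do and their mean reaches it too, limit read from the data; inconclusive = At least half of replicates reach the limit but their mean does not; inactive = Under half of replicates reach the limit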;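 also: 0% = cytokine-treated negative control wells and 100% = positive control rescue; higher means more ATP so stronger rescue from cytokine killing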
TMEM16A act = mouse TMEM16A channel activation, primary screen. Q8BHY3. 0.3% of 340,000 active. HEK293 TMEM16A/YFP-H148Q/I152L, iodide quench fluorescence; hits give low values. B-score at 10 µM;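 active = fluorescence-ratio B-score plate-corrected deviation score at least 3 library SD below zero, with starting fluorescence score within 5 deviations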;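 also: channel opened by trigger with iodide after compound preincubation; score built on the fluorescence ratio of max minus min over baseline; more negative score means more quench and so TMEM16A activation or potentiation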
MC4R antagonist = blocks human MC4R cAMP signaling; 0.48% of 360,000 active; inhibition, % at 6.5 µM; P32245; MC4R-expressing cells, MTII-stimulated cAMP, LANCE TR-FRET;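 active = inhibition above its plate's cutoff, the mean of tested wells on that plate plus 3 SD, cut at about 29% in these data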;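 also: 0% = Melanotan II alone and 100% = Melanotan II plus saturating MCL0020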
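System: U2OS-MC4R stable cell line; Technique: Eu-cAMP/anti-cAMP TR-FRET, emission 671 nm; Repeats: single well per compound; Also added: Melanotan II; Dosing: one concentration, 6.5 µM nominal; Schedule: 30-min compound, 1-h challenge, 1-h detection, room temperature.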
CSC inhib = cancer stem cell inhibition. cancer stem cell-like cells viability, luminescence. AID 2717. 1.1% of 300,000 active. inhibition, % at 7.5 µM; in the data active = inhibition above about 75%; inconclusive = no clear call, values can overlap the other calls; tested in HMLE shEcad cells
MC4R barr agon = activates human MC4R beta-arrestin recruitment; P32245; U2OS MC4R beta-arrestin complementation, luminescence; percent of melanotan II response, DMSO zero; activation, % at 8.9 µM; 0.98% of 360,000 active; AID 540308;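 active = activation above a per-plate cutoff, the mean activation of sample wells on that plate plus 3 SD, cut at about 8% in these data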
TMEM16A inh = inhibitors of mouse TMEM16A calcium-activated chloride channel; Q8BHY3; HEK293 TMEM16A/YFP iodide influx fluorescence, ionomycin; normalized B-score (activity score, 25-100; higher = stronger inhibition) at 10 µM; 1.2% of 310,000 active; AID 588511;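 active = ratio plate-corrected score three or more library SD toward inhibition, starting fluorescence score within five deviations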;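 also: score derived from kinetic fluorescence span divided by baseline fluorescence per well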
Numbers without * were called inactive; i = inactive; ? = inconclusive; . = not tested or not shown. Sampled rows, rich in hits. Any-hit rate of the full collection: about 3.8%.

SMILES	Beta cell apopt	TMEM16A act	MC4R antagonist	CSC inhib	MC4R barr agon	TMEM16A inh
COc1ccccc1CNS(=O)(=O)c1ccc2c(c1)N(C(C)=O)CCO2	6	i	6	-5	-2	i
FC(F)Oc1ccccc1/C=N/Nc1nc2ccccc2o1	6	i	0	10	7	i
COc1ccc(C(C#N)CC(=O)c2ccc(OC)c(OCc3ccccc3)c2)cc1OC (stereo unspecified)	.	.	9	.	-1	.
O=C(COC(=O)CC(c1ccccc1)c1ccccc1)Nc1ccc(F)c(F)c1	2	.	.	-2	.	100*
COc1ccc2nc3cc(Cl)ccc3c(Nc3cc(C(C)C)c(O)cc3C)c2c1	114*	i	6	103*	5	i
COc1ccc(C(CNC(=O)C(C)Sc2ccccc2)N2CCOCC2)cc1 (stereo unspecified)	.	i	-1	.	0	.
CCOC(=O)c1c(N)sc2c(OCC)c(Br)ccc12	10	i	-10	79*	1	i
Cc1cccc(OCCCC(=O)Nc2ccc(N3CCCCC3)cc2)c1	6	i	5	-5	11*	i
CCc1ccc(NC(=S)NC2CCN(Cc3ccccc3)CC2)cc1	0	i	18	20	7	i
COc1ccccc1CNc1ncnc2cc(Cl)ccc12	.	i	4	.	0	.
O=C(CSc1ccccc1F)NC(=O)NC1CCCC1	.	.	0	.	0	.
Cc1cccc(/C=C/C(=O)c2cc(Br)ccc(=O)c2O)c1	38	i	15	103*	2	25*
COc1ccc(Br)cc1/C=N/NC(=O)c1ccco1	.	i	16	-17	-3	i
CCSc1nnc(NC(=O)c2cc3c(s2)CCCC3)s1	-2	i	-7	2	6	i
CCOC(=O)c1ccc(NC(=S)N2CCSC2c2ccc(Cl)cc2)cc1 (stereo unspecified)	4	-7.7*	2	36	3	100*
O=C(COc1ccc(Br)cc1)Nc1ccccc1N1CCCC1	6	i	4	-6	0	i
Cc1cccc(OCCC(=O)Nc2ccc(C)c(S(=O)(=O)N3CCOCC3)c2)c1	-1	.	5	-1	1	.
CN(C)S(=O)(=O)c1cccc(COc2ncnc3c(Cl)cc(Cl)cc23)c1	0	-9.5*	8	-3	2	i
Cc1cc(-c2ccc(N=Nc3c(S(=O)(=O)O)cc4cc(S(=O)(=O)O)cc(N)c4c3O)c(C)c2)ccc1N=Nc1c(S(=O)(=O)O)cc2cc(S(=O)(=O)O)cc(N)c2c1O	77*	.	.	65	.	i
Cc1cccc(NC(=O)CN(C)C(=O)Cc2ccc(-c3ccccc3)cc2)c1C	.	.	5	.	3	.
CCOC(=O)Cc1cc(-c2ccc(OC)cc2)nc2ccc3ccccc3c12	7	i	3	43	1	i
O=C(NC1=NC2CCCCC2N1)c1ccccc1 (stereo unspecified)	-4	-6.6*	2	1	-1	i
CCOc1cccc(N2C(=O)CC(NNC(=O)c3ccc(Br)o3)C2=O)c1 (stereo unspecified)	-2	i	11	-4	-1	i
CC1CCN(S(=O)(=O)c2ccc3c(c2)C(=NO)c2cc(S(=O)(=O)N4CCC(C)CC4)ccc2-3)CC1	104*	i	3	113*	34*	i
Cc1ccc(Cl)cc1N1CCN(Cc2nc3c(c(=O)[nH]c(=O)n3C)n2Cc2ccccc2F)CC1	-16	i	-1	118*	1	i
SMILES	Beta cell apopt	TMEM16A act	MC4R antagonist	CSC inhib	MC4R barr agon	TMEM16A inh
Cc1cc(C)cc(C(=O)N(CCc2ccccc2)C2CC3CCC(C2)N3C)c1 (stereo unspecified)	-2	i	-3	-3	0	i
C[n+]1c(-c2ccccc2)cc2c(=Cc3ccccc3)c3ccccc3n21	.	-10*	-17	.	2	.
O=C(Nc1cc(-c2ccccc2)sc1C(=O)O)c1cccc(F)c1	0	i	4	32	1	100*
COc1cccc(-c2cnc(C(O)c3ccc(OC)c(F)c3)[nH]2)c1 (stereo unspecified)	.	.	3	.	-1	.
OC1CCN(c2cc(-c3ccccc3)nc3cc(-c4ccc(F)cc4)nn23)CC1	9	i	2	88*	0	i
CCN(CC)CCOC(=O)c1ccc(N/C=C(/C#N)c2nc(-c3ccc4c(c3)OCO4)cs2)cc1	113*	i	-3	-5	1	i
CN(C)c1ccc(C#Cc2ccc3cc(CCO)oc(=O)c3c2)cc1	0	i	43*	2	-1	.
CC1=CC2C(C(O)CC3(C)C2CC(C)C32OCOC23COCO3)C2(C)C/C(=C\O)C(=O)C=C12 (stereo unspecified)	.	i	26	.	29*	.
Cc1cc(C)n2nc(SCc3nnc(SCc4ccccc4C)s3)nc2n1	103*	i	-4	-24	-1	i
Cc1cccc(OCC(=O)Nc2ccc3c(c2)nc(CCN2CCN(c4ccccn4)CC2)n3C)c1	11	i	-1	-1	-2	100*
CCCCC(=O)NNC(=O)CC(=O)Nc1ccccc1C(=O)O	-4	i	14	-21	1	i
Cc1ccc(N2C(=O)C3C4C=CC(CC4)C3C2=O)c([N+](=O)[O-])c1 (stereo unspecified)	-4	i	14	3	0	i
CCOC(=O)C(=O)NNc1ccc(F)cc1	4	i	4	101*	4	i
CCN(CC)C(=O)C1=C(C)N(Cc2ccc(OC)cc2)C(=O)C(CC(=O)NC(c2ccccc2)c2ccccc2)C1 (stereo unspecified)	.	.	4	.	-1	.
Cc1ccc(NC(=S)N(CCN2CCCCC2)Cc2ccco2)cc1Cl	-2	-5.1*	3	-4	-2	i
CCn1nc(C(=O)Nc2ccc(C)c(C)c2)c(Cl)c1Cl	3	i	3	-2	8.7*	i
CC1(c2ccc(OC(F)F)cc2)NC(=O)N(CC(=O)Nc2cccc(S(N)(=O)=O)c2)C1=O (stereo unspecified)	4	i	8	-23	-1	i
COc1cccc(-c2cnc(C(O)c3cc(C)ccc3C)[nH]2)c1 (stereo unspecified)	.	.	-2	.	-1	.
COCc1c(C(=O)NCc2ccccc2CN2CCCC2)oc2ccccc12	-1	i	-3	-2	0	.
CCOC(=O)C(=O)N/N=C/c1ccc(F)cc1	2	i	1	-1	-1	i
COc1ccc(S(=O)(=O)Nc2cc(C(C)C)c(O)cc2C)cc1	-7	i	-2	3	-1	i
O=C(Nc1ccccc1)C1CC(=O)N(C2CCCCC2)C1 (stereo unspecified)	-11	-7.7*	1	-15	0	i
O=C(NC(Nc1nc2ccc([N+](=O)[O-])cc2s1)(C(F)(F)F)C(F)(F)F)c1cccnc1	119*	i	5	70	2	100*

Screening data (PubChem BioAssay)
